SENP1 FRET inh: human SENP1 catalytic domain inhibitors, primary screen, biochemical, FRET, uHTS; Sentrin-specific protease 1 (Homo sapiens), Q9P0U3; recombinant SENP1 catalytic domain, CyPet-SUMO1-YPet FRET cleavage; inhibition, % at 10 µM; 0.21% of 360,000 active; AID 624204, 2012;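 active = inhibition at least 30% at 10 µM, raw YFP signal under a set limit, fluorescence ratio 0.5 to 1.5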
Target sequence (Q9P0U3 419-644 limits assumed): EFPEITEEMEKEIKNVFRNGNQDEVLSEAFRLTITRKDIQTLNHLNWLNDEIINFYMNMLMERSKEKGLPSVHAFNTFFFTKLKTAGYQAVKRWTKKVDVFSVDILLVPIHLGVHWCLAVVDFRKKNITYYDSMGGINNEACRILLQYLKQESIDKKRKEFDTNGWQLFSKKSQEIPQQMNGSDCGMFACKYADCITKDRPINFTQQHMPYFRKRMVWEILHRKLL
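Compound: 10 µM single point, 0.5% DMSO; Test system: hSENP1 catalytic domain, recombinant; Timing: 50 min reaction at room temperature; Technique: FRET, CFP and YFP emission; Control set: no-enzyme wells low, DMSO-plus-enzyme wells high control.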
CSN deneddyl inh: inhibitors of CSN-mediated cullin deneddylation, primary screen, biochemical, fluorescence polarization, uHTS | 0.38% of 360,000 active | inhibition, % at 12.5 µM | COP9 signalosome complex subunit 5 (Homo sapiens), Q92905 | Purified CSN, SCF-Nedd8-OG deneddylation;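 active = pattern-corrected inhibition above about 35%, with an unprinted fluorescence ratio check between 0.5 and 1.5, limit read from the data, passing the limit was not always enough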
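Material: purified human Csn5 enzyme expressed in HEK293T cells / Medium: Tris buffer pH 7.5, NaCl, DTT, Tween-20, trehalose, ovalbumin / Compound dosing: 12.5 µM single point / Schedule: 90 min incubation of compound, enzyme and substrate at room temperature / Signal: fluorescence polarization of the substrate / Control set: no-enzyme wells high, enzyme-with-substrate wells low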
HNF4A DNA FP: change in binding of human HNF4A to DNA, primary screen, biochemical, fluorescence polarization, FITC-DNA. activity change, % at 10 µM. 0.3% of 360,000 active. Hepatocyte nuclear factor 4-alpha (Homo sapiens), P41235. 1 h; in the data active = activity change above about 30%, passing the limit was not always enough
TPT1 inhibitor: Candida albicans TPT1 enzyme inhibitors, primary screen, biochemical, fluorescence polarization; inhibition, % at 5 µM; 0.81% of 300,000 active; tRNA 2'-phosphotransferase TPT1 (Candida albicans SC5314); recombinant caTPT1, FP RNA substrate dephosphorylation;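 active = inhibition above the mean of all tested compounds plus 3 SD, set per screening campaign, cut at about 24% in these data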
Rpn11 block: Rpn11 (PSMD14) deubiquitinase inhibitors, primary screen, biochemical, fluorescence polarization, uHTS; inhibition, % at 20 µM; 26S proteasome non-ATPase regulatory subunit 14 (Homo sapiens), O00487; 0.59% of 360,000 active; human 26S proteasome, Ub4-pepOG fluorescence polarization; 20S core pre-blocked with epoxomicin;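 active = inhibition at 20 µM, scaled to each plate's controls, above about 33%, limit read from the data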
Target sequence (O00487 whole entry, looked up): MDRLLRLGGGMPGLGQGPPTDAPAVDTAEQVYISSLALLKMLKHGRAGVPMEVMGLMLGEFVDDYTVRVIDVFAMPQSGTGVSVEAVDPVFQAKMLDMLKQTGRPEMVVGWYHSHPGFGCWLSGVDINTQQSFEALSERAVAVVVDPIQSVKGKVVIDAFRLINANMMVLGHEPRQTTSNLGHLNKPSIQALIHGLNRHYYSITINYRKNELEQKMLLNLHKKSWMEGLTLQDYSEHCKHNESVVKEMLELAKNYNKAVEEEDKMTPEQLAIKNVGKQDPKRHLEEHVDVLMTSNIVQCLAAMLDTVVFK
caTPT1 confirm: Candida albicans TPT1 inhibitors, confirmation, biochemical, fluorescence polarization, triplicate; shares compounds with TPT1 inhibitor; recombinant caTPT1, RNase T1 coupled; inhibition, % at 5 µM; 74% of 2,400 active; AID 2149, 2009;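 active = inhibition above the primary screen limit, the mean inhibition of all tested compounds plus 3 SD, cut at about 25% in these data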
RNase T1 counter: RNase T1 inhibitors, counter-screen for TPT1 inhibitor project, biochemical, fluorescence polarization; shares compounds with TPT1 inhibitor; RNase T1 cleavage, 1536-well; inhibition, % at 5 µM; 83% of 2,400 active;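 active = inhibition above the solvent-only control well mean plus 3 SD, limit set per screening run, cut at about 23% in these data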;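 also: inhibitors block cleavage so intact labeled substrate keeps polarization high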
Target sequence (P00651 whole entry, looked up): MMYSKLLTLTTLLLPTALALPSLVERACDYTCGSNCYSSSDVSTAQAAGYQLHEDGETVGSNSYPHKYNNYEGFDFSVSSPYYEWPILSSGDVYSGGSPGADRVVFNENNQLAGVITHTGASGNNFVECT
A number is an active result. Only some compounds are listed: those with a hit (about 1.6% of all), similar ones and a draw of the others.

Screening O=CNc1cc(-c2ccccc2)cn2c(-c3ccc(F)c(Cl)c3)cnc12 returned SENP1 FRET inh inactive, CSN deneddyl inh inactive, HNF4A DNA FP inactive and Rpn11 block inactive.
O=C(CCN1C(=O)/C(=C/c2ccc(Cl)cc2)SC1=S)Nc1cccc(C(=O)O)c1 was read as SENP1 FRET inh inactive, CSN deneddyl inh inactive, HNF4A DNA FP inactive, TPT1 inhibitor inactive and Rpn11 block inactive.
`CC1CCCCC1NC(=O)COC(=O)c1c2c(nc3ccccc13)/C(=C/c1ccco1)CC2` (centres undefined) gave SENP1 FRET inh inactive, CSN deneddyl inh inactive, HNF4A DNA FP inactive, TPT1 inhibitor 33, Rpn11 block inactive, caTPT1 confirm 29 and RNase T1 counter 41.
CC(=O)Oc1ccc(C(=O)Nc2ccccc2C(=O)N2CCCC2)cc1 was read as SENP1 FRET inh inactive, CSN deneddyl inh inactive, HNF4A DNA FP inactive, TPT1 inhibitor 49, Rpn11 block inactive, caTPT1 confirm inactive and RNase T1 counter inactive.
`C[C@H](NC(=O)c1nc[nH]c1C(=O)N[C@@H](C)c1ccccc1)C(=O)OC(C)(C)C` gave SENP1 FRET inh inactive, CSN deneddyl inh inactive, HNF4A DNA FP inactive, TPT1 inhibitor inactive and Rpn11 block inactive.
Cc1ccc(N/C=C/C(=O)c2cccs2)cc1C was read as SENP1 FRET inh inactive, CSN deneddyl inh inactive, HNF4A DNA FP inactive, TPT1 inhibitor inactive and Rpn11 block inactive.
`O=C1CC(SC(=S)C2CCCC2=O)C(=O)N1` (centres undefined) gave SENP1 FRET inh inactive, CSN deneddyl inh inactive, HNF4A DNA FP inactive and Rpn11 block inactive.
Screening O=C(Cc1ccc([N+](=O)[O-])cc1)N/N=C/c1ccc([N+](=O)[O-])o1 returned SENP1 FRET inh inactive, CSN deneddyl inh inactive, HNF4A DNA FP inactive, TPT1 inhibitor inactive and Rpn11 block inactive.
For CCOc1ccc(-c2nc(C#N)c(N3CCN(C)CC3)o2)cc1 the results were SENP1 FRET inh inactive, CSN deneddyl inh inactive, HNF4A DNA FP inactive, TPT1 inhibitor 76.5, Rpn11 block inactive, caTPT1 confirm inactive and RNase T1 counter inactive.
`Cc1cc(C)cc(NC(=O)/C=C/c2ccc([N+](=O)[O-])s2)c1` gave SENP1 FRET inh inactive, CSN deneddyl inh inactive, HNF4A DNA FP inactive, TPT1 inhibitor inactive and Rpn11 block inactive.
For C=CCN=C1N[C@@H](c2ccccc2)C(C(=O)OC)=C(C)N1CC the results were SENP1 FRET inh inactive, CSN deneddyl inh inactive, HNF4A DNA FP inactive, TPT1 inhibitor inactive and Rpn11 block inactive.
`COc1cc(/C=C2/C(=O)NN(c3cccc(Cl)c3)C2=O)cc(OC)c1O` gave SENP1 FRET inh inactive, CSN deneddyl inh inactive, HNF4A DNA FP inactive, TPT1 inhibitor 123.8, caTPT1 confirm 151.2 and RNase T1 counter 150.3.
COc1cccc(N2CCN(Cc3nc4ccccc4c(=O)[nH]3)CC2)c1 was read as SENP1 FRET inh inactive, CSN deneddyl inh inactive, HNF4A DNA FP inactive, TPT1 inhibitor inactive and Rpn11 block inactive.
For Cc1cc(C)cc(N=Cc2[nH]c3ccc(Br)c(Cl)c3c2O)c1 the results were SENP1 FRET inh inactive, CSN deneddyl inh inactive, HNF4A DNA FP inactive, TPT1 inhibitor 120.5, Rpn11 block inactive, caTPT1 confirm 110.6 and RNase T1 counter 111.0.
Screening N#Cc1ccc(-c2ccccc2)nc1SCC(=O)c1cccc(Cl)c1 returned SENP1 FRET inh inactive, CSN deneddyl inh inactive, HNF4A DNA FP inactive, TPT1 inhibitor 45, Rpn11 block inactive, caTPT1 confirm 27 and RNase T1 counter 36.
Screening COc1ccc(/C=C2/SC(=S)N(NS(=O)(=O)c3ccccc3)C2=O)cc1 returned SENP1 FRET inh inactive, CSN deneddyl inh inactive, HNF4A DNA FP inactive, TPT1 inhibitor inactive and Rpn11 block inactive.
`Cc1cc2ncc(C(N)=O)cn2n1` gave SENP1 FRET inh inactive, CSN deneddyl inh inactive, HNF4A DNA FP inactive, TPT1 inhibitor 83.2, Rpn11 block inactive, caTPT1 confirm inactive and RNase T1 counter inactive.
COc1ccc(N/C(C)=C/C(=S)Nc2ccccc2)cc1 was read as SENP1 FRET inh inactive, CSN deneddyl inh inactive, HNF4A DNA FP inactive, TPT1 inhibitor 124.7, Rpn11 block inactive, caTPT1 confirm inactive and RNase T1 counter inactive.
CC1=Nc2ccccc2/C1=C\c1nc(-c2ccc(C(F)(F)F)cc2)oc1O was read as SENP1 FRET inh inactive, CSN deneddyl inh inactive, HNF4A DNA FP inactive, TPT1 inhibitor 156.4, Rpn11 block inactive, caTPT1 confirm 151.7 and RNase T1 counter 141.8.
`OC(CNCCCCNCC(O)C(F)(F)F)C(F)(F)F` (centres undefined) gave SENP1 FRET inh inactive, CSN deneddyl inh inactive, HNF4A DNA FP inactive, TPT1 inhibitor inactive and Rpn11 block inactive.
Screening O=C(CCN1C(=O)/C(=C/c2cccs2)SC1=S)Nc1ccccc1O returned SENP1 FRET inh inactive, CSN deneddyl inh inactive, HNF4A DNA FP inactive, TPT1 inhibitor 24, Rpn11 block inactive, caTPT1 confirm 25 and RNase T1 counter 36.
`CCCCN(C(=O)c1cc2c(s1)CCC2)c1c(N)n(CCCC)c(=O)[nH]c1=O` gave SENP1 FRET inh inactive, CSN deneddyl inh inactive, HNF4A DNA FP inactive, TPT1 inhibitor inactive and Rpn11 block inactive.
For COc1c(C=O)cc2c3c1CCCN3CCC2 the results were SENP1 FRET inh inactive, CSN deneddyl inh inactive, HNF4A DNA FP inactive, TPT1 inhibitor inactive and Rpn11 block inactive.
For CN(C)/N=C/C=C1\CC/C(=C\c2ccc(Br)cc2)C1=O the results were SENP1 FRET inh inactive, CSN deneddyl inh inactive, HNF4A DNA FP inactive, TPT1 inhibitor 77, Rpn11 block inactive, caTPT1 confirm 55 and RNase T1 counter 66.
Cc1cc(NS(=O)(=O)c2ccc(Nc3nc(-c4ccc(C)c(C)c4)cs3)cc2)no1 was read as SENP1 FRET inh inactive, CSN deneddyl inh inactive, HNF4A DNA FP inactive, TPT1 inhibitor inactive and Rpn11 block inactive.
`CC1=Nc2ccc(C)cc2/C1=C/c1c(N)n2nc(CC(=O)N3CCOCC3)sc2nc1=O` gave SENP1 FRET inh inactive, CSN deneddyl inh inactive, HNF4A DNA FP inactive, TPT1 inhibitor 35.1, Rpn11 block inactive, caTPT1 confirm inactive and RNase T1 counter 36.3.
Screening CCCCC(=O)Nc1ccc(C(=O)Nc2ccc(OC)cc2[N+](=O)[O-])cc1 returned SENP1 FRET inh inactive, CSN deneddyl inh inactive, HNF4A DNA FP inactive, TPT1 inhibitor 27, caTPT1 confirm 54 and RNase T1 counter 63.
Screening CC(=O)C[C@H]1c2ccccc2S(=O)(=O)N1c1ccccc1 returned SENP1 FRET inh inactive, CSN deneddyl inh inactive, HNF4A DNA FP inactive, TPT1 inhibitor inactive and Rpn11 block inactive.
